SMARCA2 act: activators of SMARCA2 function | MG213 cells, MMTV-luciferase reporter, dexamethasone, overnight | activation, % at 9.1 µM | 1% of 370,000 active; in the data active means activation above about 7.8%;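 further: 0% = vehicle wells and 100% = reference activator wells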
NR2E3 ag-1: NR2E3 (human) agonism; Q9Y5X4; GST-NR2E3/biotin-RetCOR TR-FRET, 1536-well; inhibition of corepressor binding, % at 4.78 µM; 0.12% of 320,000 active;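 active means percent inhibition above the cutoff of mean plus 3 SD of all tested compounds, set per screening campaign, cut at about 20% in these data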;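 further: 0% = DMSO wells and 100% = biotin wells as full block of FRET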
Target sequence (Q9Y5X4 whole entry, looked up): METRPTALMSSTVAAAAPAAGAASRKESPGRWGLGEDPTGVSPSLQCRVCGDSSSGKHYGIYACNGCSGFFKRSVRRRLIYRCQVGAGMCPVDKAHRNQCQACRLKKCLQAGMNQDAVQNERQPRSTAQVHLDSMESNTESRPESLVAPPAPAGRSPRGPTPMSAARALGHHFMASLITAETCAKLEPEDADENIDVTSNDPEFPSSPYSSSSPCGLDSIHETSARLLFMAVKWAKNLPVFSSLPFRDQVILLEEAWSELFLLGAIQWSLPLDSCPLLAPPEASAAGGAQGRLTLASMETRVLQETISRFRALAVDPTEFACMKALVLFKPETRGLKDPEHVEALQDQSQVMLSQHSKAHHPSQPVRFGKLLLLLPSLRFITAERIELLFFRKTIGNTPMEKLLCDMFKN
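Format: 1536-well format; test system: GST-NR2E3 and biotin-RetCOR proteins; read-out basis: percent inhibition of TR-FRET ratio; timing: 5 h incubation at 4 °C; detection: time-resolved FRET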
NR2E3 ag-2: human photoreceptor-specific nuclear receptor agonism. Q9Y5X4. CHO-S Gal4-NCOR/VP16-NR2E3 two-hybrid, luciferase. inhibition of corepressor binding, % at 3.98 µM. 0.35% of 360,000 active;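 active means inhibition above the mean of all tested compounds plus 3 SD, cut at about 70% in these data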;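 further: 0% = DMSO with NR2E3 transfected cells and 100% = cells lacking NR2E3 construct; higher means lower luciferase signal from less NR2E3 corepressor binding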
DAX1 inh-1: DAX1 (NR0B1) inhibition, primary screen | HEK293T StAR-luciferase reporter, SF-1/DAX-1 repression relief | inhibition, % at 6.8 µM | 1.1% of 370,000 active | AID 652010;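 active means inhibition above the mean over all tested compounds plus 3 SD, cut at about 3.6% in these data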;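 further: 0% = DAX-1 cells with DMSO and 100% = cells lacking DAX-1 with DMSO; higher inhibition means more luminescence from relief of DAX-1 repression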
GASC-1 inh: inhibitors of human GASC-1 (JMJD2C) demethylase; GST-JMJD2C(1-420) H3K9me3 demethylation, DELFIA europium; inhibition, % at 2.35 µM; 0.069% of 330,000 active;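 active means more than half of a compound's replicate wells show inhibition beyond 50%, single wells judged on their own value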;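 further: signal counts dimethyl H3K9 product captured on neutravidin plate; 0% = median of DMSO wells and 100% = 0.3 times that DMSO median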
DAX1 inh-2: NR0B1 (DAX1) inhibition; P51843; AID 504766; HEK293 Gal4-DAX1 luciferase reporter, luminescence; inhibition, % at 6.75 µM; 0.99% of 340,000 active;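 active means inhibition above the mean over all tested compounds plus 3 SD, cut at about 4.2% in these data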;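 further: 0% = DAX1-transfected cells with DMSO and 100% = empty-vector control cells with DMSO; inhibition shows as a rise in luminescence from relieved DAX1 repression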
Starred values were filed as active, the others as inactive. An excerpt weighted towards active compounds, which were near 3.2% of everything screened.

O=C(NCCCN1CCOCC1)C(=O)N/N=C/c1ccc(F)cc1 was read as SMARCA2 act 4, NR2E3 ag-1 5, NR2E3 ag-2 18, DAX1 inh-1 0, GASC-1 inh 1 and DAX1 inh-2 -1.
`COc1ccc(NC(=O)CCSc2ccc(F)cc2)cc1` gave SMARCA2 act 1, NR2E3 ag-1 3, NR2E3 ag-2 2, DAX1 inh-1 3, GASC-1 inh 4 and DAX1 inh-2 4.2*.
For O=C(c1ccccn1)C1CCCN(Cc2nc(Cc3cccc(F)c3)no2)C1 (stereo not given) the results were SMARCA2 act -3, NR2E3 ag-1 2, NR2E3 ag-2 16, DAX1 inh-1 -1, GASC-1 inh 15 and DAX1 inh-2 4.4*.
For O=C(NC(=S)Nc1ccc2c(c1)OCCO2)c1ccco1 the results were SMARCA2 act 7, NR2E3 ag-1 4, NR2E3 ag-2 -170, DAX1 inh-1 2, GASC-1 inh -2 and DAX1 inh-2 4.5*.
For CCOCCCNC(=O)CS(=O)(=O)Cc1nc(-c2cccc(OC)c2)oc1C the results were SMARCA2 act 3, NR2E3 ag-1 3, NR2E3 ag-2 14, DAX1 inh-1 -1, GASC-1 inh -3 and DAX1 inh-2 0.
`Cn1cnnc1Sc1ccc(C(=O)NCCC(c2ccccc2)c2ccccc2)cc1[N+](=O)[O-]` gave SMARCA2 act -2, NR2E3 ag-1 0, NR2E3 ag-2 -1, DAX1 inh-1 -1, GASC-1 inh 4 and DAX1 inh-2 4.3*.
Screening Cc1cccc(NC(=O)c2ccoc2C)n1 returned SMARCA2 act 2, NR2E3 ag-1 4, NR2E3 ag-2 -19, DAX1 inh-1 0, GASC-1 inh 8 and DAX1 inh-2 0.
Screening O=C(NCCc1c[nH]c2ccccc12)OCc1cn(Cc2ccccc2C(F)(F)F)nn1 returned SMARCA2 act -1 and DAX1 inh-1 0.
For COC(=O)[C@]12C[C@H](CC(=O)N3CCN(C(=O)C4CC4)CC3)C(=O)N(Cc3ccc(Cl)cc3Cl)C1=C[C@H](COCc1ccccc1)O[C@@H]2C the results were SMARCA2 act -3 and DAX1 inh-1 -1.
`CC(=O)Nc1nc2c(C)cc(NC(=O)C3CCCCC3)cc2s1` gave SMARCA2 act 1, NR2E3 ag-1 4, NR2E3 ag-2 -11, DAX1 inh-1 1, GASC-1 inh -8 and DAX1 inh-2 2.
For CC(C)CN1C(=O)[C@]2(CC(=O)N(C)C2c2ccccc2)c2cc(-n3cc(CN(C)C)nn3)ccc21 (stereo not given in full) the results were SMARCA2 act -1 and DAX1 inh-1 1.
`CNC(=O)CSc1nnc(-c2cccnc2)n1-c1ccc(C)cc1` gave SMARCA2 act -1, NR2E3 ag-1 1, NR2E3 ag-2 -21, DAX1 inh-1 -1, GASC-1 inh -7 and DAX1 inh-2 4.4*.
Screening Cc1nc(SCC(=O)Nc2ccc(C)c(F)c2)c2oc3ccccc3c2n1 returned SMARCA2 act 0, NR2E3 ag-1 2, NR2E3 ag-2 -11, DAX1 inh-1 0, GASC-1 inh -2 and DAX1 inh-2 0.
Screening CCN(CC)CCNC(=O)c1cc2c(=O)n(C)c3ccccc3c2n1C returned SMARCA2 act 0, NR2E3 ag-1 1, NR2E3 ag-2 -14, DAX1 inh-1 4.2*, GASC-1 inh -1 and DAX1 inh-2 3.
Screening COc1cc(/C=N/N=C(\N)c2nonc2N)cc(OC)c1O returned SMARCA2 act 3, NR2E3 ag-1 0, NR2E3 ag-2 -38, DAX1 inh-1 2, GASC-1 inh 1 and DAX1 inh-2 4.2*.
`COC(=O)c1ccc(COc2ccc(/C=N/Nc3nc(C)cc(=O)[nH]3)cc2)cc1` gave SMARCA2 act 3, NR2E3 ag-1 3, NR2E3 ag-2 -46, DAX1 inh-1 1, GASC-1 inh 1 and DAX1 inh-2 5.8*.
For O=C(Nc1ccc(CN2CCOCC2)cc1)c1ccccc1F the results were SMARCA2 act 2, NR2E3 ag-1 1, NR2E3 ag-2 -69, DAX1 inh-1 3, GASC-1 inh 46 and DAX1 inh-2 0.
COC(=O)C1CN(CC(C)C)CCS(=O)(=O)N1Cc1ccc(C(F)(F)F)cc1 (stereo not given) was read as SMARCA2 act -1 and DAX1 inh-1 -1.
CCn1ccc(C(=O)Nc2ccccc2Cl)n1 was read as SMARCA2 act 7, NR2E3 ag-1 1, NR2E3 ag-2 -97, DAX1 inh-1 4.3*, GASC-1 inh -1 and DAX1 inh-2 1.
For COc1ccc(N(Cc2ccccc2)C(=O)CSc2nnc(Cn3nnc4ccccc43)o2)cc1 the results were SMARCA2 act -4, NR2E3 ag-1 1, NR2E3 ag-2 12, DAX1 inh-1 -1, GASC-1 inh -2 and DAX1 inh-2 -2.
